Activity calls are given as the source filed them. No cut-off for these calls is given here.
Columns and labels:
Mus musculus [1] = assay: Effective dose required for its agonist activity in mouse by acetylcholine writhing test after sc administration; assay type: functional
Procedure, shortened: (§1)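 Agonist (analgesic) screens: modified D'Amour-Smith tail-flick, phenylquinone-induced writhing, acetylcholine-induced writhing (mouse), and rat bradykinin test. Compounds given sc or po.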

Rattus norvegicus [2] = assay: Analgesic dose required for its phenazocine antagonistic activity in rat after peroral administration; assay type: functional
Procedure, shortened: (§2)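 Narcotic antagonist activity in rats by the Harris–Pierson tail-flick procedure against phenazocine, with compounds given orally. AD50 reported in mg/kg with 95% confidence limits, calculated as free base.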

Rattus norvegicus [3] = assay: Effective dose required for its agonist activity in bradykinin test after sc administration; assay type: functional; procedure, shortened: as §1
Rattus norvegicus [4] = assay: Analgesic dose required for its narcotic activity in meperidine after peroral administration; assay type: functional
Rattus norvegicus [5] = assay: Effective dose required for its agonist activity in rat tail flick test after sc administration; I = inactive; assay type: functional, organism-based; procedure, shortened: as §1
Rattus norvegicus [6] = assay: Effective dose required for its agonist activity in rat bradykinin test after po administration; assay type: functional; procedure, shortened: as §1
Rattus norvegicus [7] = assay: Analgesic dose required for its narcotic activity in Phenazocine after sc administration; assay type: functional
Mus musculus [8] = assay: Effective dose required for its agonist activity in mouse by phenylquinone test after sc administration; assay type: functional; procedure, shortened: as §1
Rattus norvegicus [9] = assay: Analgesic dose required for its narcotic activity in Phenazocine after peroral administration; assay type: functional
Rattus norvegicus [10] = assay: Analgesic dose required for its narcotic activity in meperidine after sc administration; assay type: functional
Mus musculus [11] = assay: Effective dose required for its agonist activity in phenylquinone test after po administration; assay type: functional; procedure, shortened: as §1
Rattus norvegicus [12] = assay: Analgesic dose required for its narcotic activity in morphine after sc administration; assay type: functional
Rattus norvegicus [13] = assay: Analgesic dose required for its narcotic activity morphine after peroral administration; assay type: functional
Rattus norvegicus [14] = assay: Analgesic dose required for its narcotic activity morphine after po administration; assay type: functional
Rattus norvegicus [15] = assay: Effective dose required for its agonist activity in rat bradykinin test after sc administration; assay type: functional; procedure, shortened: as §1
Rattus norvegicus [16] = assay: Analgesic dose required for its narcotic activity in meperidine after po administration; assay type: functional
Rattus norvegicus [17] = assay: Analgesic dose required for its narcotic activity in Phenazocine after po administration; assay type: functional
Mus musculus [18] = assay: Effective dose required for its agonist activity in acetylcholine test after po administration; assay type: functional; procedure, shortened: as §1
Rattus norvegicus [19] = species on record: Rattus norvegicus; assay: Analgesic dose required for its narcotic activity in morphine; assay type: functional
Mus musculus [20] = assay: Effective dose required for its agonist activity in acetylcholine test after sc administration; assay type: functional; procedure, shortened: as §1
Mus musculus [21] = assay: Effective dose required for its agonist activity in Phenylquinone writhing test after sc administration; assay type: functional; procedure, shortened: as §1
Rattus norvegicus [22] = species on record: Rattus norvegicus; assay: Tested for peroral analgesic dose required for its narcotic activity in meperidine; assay type: functional
Rattus norvegicus [23] = assay: Analgesic dose required for its phenazocine antagonistic activity in rat after peroral administration; I = inactive at 40; assay type: functional, organism-based; procedure, shortened: as §2
Rattus norvegicus [24] = assay: analgesic dose required for its phenazocine antagonistic activity in rat after peroral administration; I = inactive; assay type: functional, organism-based; procedure, shortened: as §2
Rattus norvegicus [25] = assay: Analgesic dose required for its phenazocine antagonistic activity in rat after peroral administration; ? = Questionable activity; assay type: functional, organism-based; procedure, shortened: as §2

Structure (SMILES): CNc1ccc2c(c1)[C@@]1(C)CCN(CC3CC3)C(C2)[C@@H]1C
- ED50 (Mus musculus [1]): 0.44 mg/kg
- AD50 (Rattus norvegicus [2]): 1.35 mg/kg

Structure (SMILES): C[C@H]1[C@H]2Cc3ccc(O)cc3[C@]1(C)CCN2CC1CC1 [CYCLAZOCINE]
- ED50 (Rattus norvegicus [3]): 0.04 mg/kg
- AD50 (Rattus norvegicus [4]): 4.2 mg/kg
- ED50 (Rattus norvegicus [5]): inactive
- ED50 (Rattus norvegicus [6]): 3.7 mg/kg
- AD50 (Rattus norvegicus [7]): 0.028 mg/kg
- ED50 (Mus musculus [8]): 0.04 mg/kg
- AD50 (Rattus norvegicus [9]): 3.1 mg/kg
- AD50 (Rattus norvegicus [10]): 0.019 mg/kg
- ED50 (Mus musculus [11]): 3.6 mg/kg
- AD50 (Rattus norvegicus [12]): 0.029 mg/kg
- AD50 (Rattus norvegicus [13]): 4.3 mg/kg

Structure (SMILES): CC(C)=CCN1CC[C@]2(C)c3cc(O)ccc3C[C@H]1[C@H]2C [(+)-PENTAZOCINE]
- ED50 (Rattus norvegicus [5]): inactive
- AD50 (Rattus norvegicus [14]): 140 mg/kg
- Protection (Rattus norvegicus [6]): 40 mg/kg
- AD50 (Rattus norvegicus [7]): 6.3 mg/kg
- ED50 (Mus musculus [8]): 3.8 mg/kg
- ED50 (Rattus norvegicus [15]): 2.6 mg/kg
- AD50 (Rattus norvegicus [16]): 68 mg/kg
- AD50 (Rattus norvegicus [10]): 3.9 mg/kg
- AD50 (Rattus norvegicus [17]): 76 mg/kg
- ED50 (Mus musculus [11]): 95 mg/kg
- AD50 (Rattus norvegicus [12]): 9 mg/kg

Structure (SMILES): C=CCN1CC[C@]2(C)c3cc(N)ccc3CC1[C@@H]2C
- ED50 (Mus musculus [1]): 2.5 mg/kg
- AD50 (Rattus norvegicus [2]): 1.5 mg/kg

Structure (SMILES): C[C@H]1C2Cc3ccc(N)cc3[C@@]1(C)CCN2CC1CC1
- ED50 (Mus musculus [18]): 3.2 mg/kg
- ED50 (Rattus norvegicus [5]): inactive
- AD50 (Rattus norvegicus [14]): 15 mg/kg
- ED50 (Rattus norvegicus [6]): 8.1 mg/kg
- AD50 (Rattus norvegicus [7]): 2.7 mg/kg
- ED50 (Mus musculus [8]): 1.4 mg/kg
- ED50 (Rattus norvegicus [15]): 1.2 mg/kg
- AD50 (Rattus norvegicus [19]): 3.7 mg/kg
- AD50 (Rattus norvegicus [16]): 8.8 mg/kg
- ED50 (Mus musculus [20]): 0.8 mg/kg
- AD50 (Rattus norvegicus [10]): 2 mg/kg
- AD50 (Rattus norvegicus [17]): 10 mg/kg
- ED50 (Mus musculus [11]): 7.2 mg/kg

Structure (SMILES): C[C@H]1C2Cc3ccc([N+](=O)[O-])cc3[C@@]1(C)CCN2CC1CC1.Cl
- ED50 (Mus musculus [21]): 24 mg/kg
- AD50 (Rattus norvegicus [22]): 9.6 mg/kg

Structure (SMILES): CCNc1ccc2c(c1)[C@@]1(C)CCN(CC3CC3)C(C2)[C@@H]1C
- ED50 (Mus musculus [1]): 1.3 mg/kg
- AD50 (Rattus norvegicus [23]): inactive

Structure (SMILES): C[C@H]1C2Cc3ccc(NCC4CC4)cc3[C@@]1(C)CCN2CC1CC1.Cl
- ED50 (Mus musculus [1]): 0.7 mg/kg
- AD50 (Rattus norvegicus [2]): 8 mg/kg

Structure (SMILES): CCCN1CC[C@]2(C)c3cc(N)ccc3CC1[C@@H]2C
- ED50 (Mus musculus [1]): 5.6 mg/kg
- AD50 (Rattus norvegicus [2]): 2 mg/kg

Structure (SMILES): C[C@H]1C2Cc3ccc(N(C)C)cc3[C@@]1(C)CCN2CC1CC1
- ED50 (Mus musculus [1]): 0.79 mg/kg

Structure (SMILES): C[C@H]1C2Cc3ccc(N)cc3[C@@]1(C)CCN2
- AD50 (Rattus norvegicus [24]): inactive
- ED50 (Mus musculus [1]): 6.1 mg/kg

Structure (SMILES): CC(C)CN1CC[C@]2(C)c3cc(N)ccc3CC1[C@@H]2C
- ED50 (Mus musculus [1]): 1.5 mg/kg
- AD50 (Rattus norvegicus [2]): 9.4 mg/kg

Structure (SMILES): CCCCNc1ccc2c(c1)[C@@]1(C)CCN(CC3CC3)C(C2)[C@@H]1C
- ED50 (Mus musculus [1]): 1 mg/kg
- AD50 (Rattus norvegicus [23]): inactive

Structure (SMILES): C[C@H]1C2Cc3ccc(NCc4ccccc4)cc3[C@@]1(C)CCN2CC1CC1
- AD50 (Rattus norvegicus [2]): 1 mg/kg

Structure (SMILES): CCCNc1ccc2c(c1)[C@@]1(C)CCN(CC3CC3)C(C2)[C@@H]1C
- ED50 (Mus musculus [1]): 1.2 mg/kg
- AD50 (Rattus norvegicus [25]): Questionable activity

From ChEMBL document CHEMBL1121528, “Synthesis and pharmacology of 8-amino-3-(cyclopropylmethyl)-1,2,3,4,5,6-hexahydro-cis-6,11-dimethyl-2,6-methano-3-benzazocine and related compounds” (1980)
